According to ChEMBL document CHEMBL1137338, “Effects of substitution on 9-(3-bromo-4-fluorophenyl)-5,9-dihydro-3H,4H-2,6-dioxa-4- azacyclopenta[b]naphthalene-1,8-dione, a dihydropyridine ATP-sensitive potassium channel opener” (J Med Chem, 2006):

Target: Sulfonylurea receptor 2, Kir6.2 (Homo sapiens, UniProt O60706+Q14654)
Experiment: Ability to open human urinary bladder Kir6.2 channel containing SUR2B in Ltk cells by FLIPR assay
Type: functional, cell-based
Summary of the method: (§1)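 Ltk- cells stably transfected with the Kir6.2/SUR2B exon 17- splice variant. Membrane potential was followed with DiBAC dye in a 96-well cell-based kinetic fluorescence (FLIPR) assay. The highest concentration tested was 10 µM. Each compound's maximal fluorescence response was expressed as % of the response to the reference opener.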

Sulfonylurea receptor 2, Kir6.2, sequence (Q14654 whole entry): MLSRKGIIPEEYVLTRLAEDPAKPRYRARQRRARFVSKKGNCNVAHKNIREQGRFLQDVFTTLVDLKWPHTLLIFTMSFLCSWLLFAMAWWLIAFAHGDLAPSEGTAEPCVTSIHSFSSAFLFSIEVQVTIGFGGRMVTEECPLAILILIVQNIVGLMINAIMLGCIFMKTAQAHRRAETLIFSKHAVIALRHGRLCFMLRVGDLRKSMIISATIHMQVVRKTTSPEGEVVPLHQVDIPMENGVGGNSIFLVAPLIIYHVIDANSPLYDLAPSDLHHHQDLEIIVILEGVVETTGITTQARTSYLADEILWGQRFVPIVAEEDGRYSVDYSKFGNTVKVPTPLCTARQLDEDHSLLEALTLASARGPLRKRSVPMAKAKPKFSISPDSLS
Sulfonylurea receptor 2, Kir6.2, sequence (O60706 whole entry): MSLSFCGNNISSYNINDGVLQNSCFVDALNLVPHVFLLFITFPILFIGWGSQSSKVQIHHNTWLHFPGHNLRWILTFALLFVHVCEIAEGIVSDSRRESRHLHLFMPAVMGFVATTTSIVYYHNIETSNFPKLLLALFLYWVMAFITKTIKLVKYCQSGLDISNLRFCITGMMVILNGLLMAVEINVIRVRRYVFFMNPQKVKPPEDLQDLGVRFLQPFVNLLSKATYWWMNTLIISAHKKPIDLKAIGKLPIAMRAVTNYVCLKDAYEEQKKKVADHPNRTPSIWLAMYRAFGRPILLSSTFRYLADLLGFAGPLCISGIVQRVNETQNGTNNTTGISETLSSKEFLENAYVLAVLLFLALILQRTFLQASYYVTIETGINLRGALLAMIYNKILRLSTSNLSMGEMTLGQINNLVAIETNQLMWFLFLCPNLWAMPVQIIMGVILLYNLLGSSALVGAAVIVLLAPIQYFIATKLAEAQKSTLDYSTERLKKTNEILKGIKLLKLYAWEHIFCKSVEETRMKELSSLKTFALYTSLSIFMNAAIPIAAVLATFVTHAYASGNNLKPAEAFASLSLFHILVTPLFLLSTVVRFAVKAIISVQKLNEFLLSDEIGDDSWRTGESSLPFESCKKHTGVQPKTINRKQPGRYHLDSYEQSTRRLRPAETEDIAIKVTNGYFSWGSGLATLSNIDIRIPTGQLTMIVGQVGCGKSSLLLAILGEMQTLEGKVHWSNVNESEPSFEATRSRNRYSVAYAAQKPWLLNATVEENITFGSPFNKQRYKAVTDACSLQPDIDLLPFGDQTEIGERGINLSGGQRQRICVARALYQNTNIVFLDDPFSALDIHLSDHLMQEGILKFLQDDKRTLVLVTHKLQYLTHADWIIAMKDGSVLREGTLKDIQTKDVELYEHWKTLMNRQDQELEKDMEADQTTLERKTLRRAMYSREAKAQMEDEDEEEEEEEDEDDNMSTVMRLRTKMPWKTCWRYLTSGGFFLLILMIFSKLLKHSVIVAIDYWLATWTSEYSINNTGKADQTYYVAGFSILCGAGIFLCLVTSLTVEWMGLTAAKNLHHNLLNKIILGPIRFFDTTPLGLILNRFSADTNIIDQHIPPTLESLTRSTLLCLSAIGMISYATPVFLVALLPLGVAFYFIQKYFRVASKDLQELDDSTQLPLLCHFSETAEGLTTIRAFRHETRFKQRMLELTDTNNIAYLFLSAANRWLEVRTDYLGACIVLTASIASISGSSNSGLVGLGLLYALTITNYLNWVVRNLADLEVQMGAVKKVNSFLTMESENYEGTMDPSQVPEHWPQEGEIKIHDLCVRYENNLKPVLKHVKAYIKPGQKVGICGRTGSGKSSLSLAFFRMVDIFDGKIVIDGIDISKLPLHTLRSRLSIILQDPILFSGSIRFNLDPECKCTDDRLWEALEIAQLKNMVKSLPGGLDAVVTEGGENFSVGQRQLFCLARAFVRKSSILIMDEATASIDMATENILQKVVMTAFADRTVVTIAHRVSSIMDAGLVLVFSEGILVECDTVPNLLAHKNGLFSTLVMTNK

Structure (SMILES)	EC50 [nM]
CC[C@H]1C2=C(C(=O)N1C)[C@H](c1ccc(F)c(Br)c1)C1=C(O)COCC1=N2 (relative stereo)	> 10000
CC[C@@H]1C2=C(C(=O)N1C)[C@H](c1ccc(F)c(Br)c1)C1=C(O)COCC1=N2 (relative stereo)	> 10000
CC1(C)OCC2=C(C1=O)C(c1ccc(F)c(Br)c1)C1=C(O)OCC1=N2 (single isomer, unassigned; (+))	26.9
O=C1COCC2=C1C(c1ccc(F)c(Br)c1)C1=C(O)OCC1=N2 (stereo in doubt; 6)	45.7
C[C@@H]1OCC2=C(C1=O)[C@@H](c1ccc(F)c(Br)c1)C1=C(O)OCC1=N2 (stereo in doubt; 7a)	174
C[C@@H]1OCC2=C(C1=O)[C@@H](c1ccc(F)c(Br)c1)C1=C(O)OCC1=N2 (stereo in doubt; 7b)	513
C[C@@H]1OCC2=C(C1=O)[C@H](c1ccc(F)c(Br)c1)C1=C(O)OCC1=N2 (stereo in doubt; 8a)	72.4
C[C@@H]1OCC2=C(C1=O)[C@H](c1ccc(F)c(Br)c1)C1=C(O)OCC1=N2 (stereo in doubt; 8b)	295
CC1(C)OCC2=C(C1=O)C(c1ccc(F)c(Br)c1)C1=C(O)OCC1=N2 (stereo in doubt; 9)	24
CC1(C)OCC2=C(C1=O)C(c1ccc(F)c(Br)c1)C1=C(O)OCC1=N2 (stereo in doubt; 9b)	2820
C[C@@H]1OC(O)=C2C1=NC1=C(C(=O)COC1)[C@H]2c1ccc(F)c(Br)c1 (stereo in doubt; 17b)	51.3
C[C@H]1OC(O)=C2C1=NC1=C(C(=O)COC1)[C@H]2c1ccc(F)c(Br)c1 (stereo in doubt; 18a)	64.6
C[C@H]1OC(O)=C2C1=NC1=C(C(=O)COC1)[C@H]2c1ccc(F)c(Br)c1 (stereo in doubt; 18b)	257
CC[C@@H]1OC(O)=C2C1=NC1=C(C(=O)COC1)[C@H]2c1ccc(F)c(Br)c1 (stereo in doubt; 20a)	3.89
CC[C@@H]1OC(O)=C2C1=NC1=C(C(=O)COC1)[C@H]2c1ccc(F)c(Br)c1 (stereo in doubt; 20b)	145
CCC[C@@H]1OC(O)=C2C1=NC1=C(C(=O)COC1)[C@H]2c1ccc(F)c(Br)c1 (stereo in doubt; 22a)	1
CCC[C@@H]1OC(O)=C2C1=NC1=C(C(=O)COC1)[C@H]2c1ccc(F)c(Br)c1 (stereo in doubt; 22b)	3.72
CCC[C@H]1OC(O)=C2C1=NC1=C(C(=O)COC1)[C@H]2c1ccc(F)c(Br)c1 (stereo in doubt; 23a)	3240
COC[C@H]1OC(O)=C2C1=NC1=C(C(=O)COC1)[C@H]2c1ccc(F)c(Br)c1 (stereo in doubt; 25a)	479
COC[C@H]1OC(O)=C2C1=NC1=C(C(=O)COC1)[C@H]2c1ccc(F)c(Br)c1 (stereo in doubt; 25b)	22.9
CCCC[C@H]1OC(O)=C2C1=NC1=C(C(=O)COC1)[C@H]2c1ccc(F)c(Br)c1 (stereo in doubt; 29a)	5130
CC(C)C[C@H]1OC(O)=C2C1=NC1=C(C(=O)COC1)[C@H]2c1ccc(F)c(Br)c1 (stereo in doubt; 31a)	2510
CC[C@H]1OC(O)=C2C1=NC1=C(C(=O)C(C)(C)OC1)[C@H]2c1ccc(F)c(Br)c1 (stereo in doubt; 36a)	437
CC[C@H]1OC(O)=C2C1=NC1=C(C(=O)C(C)(C)OC1)[C@H]2c1ccc(F)c(Br)c1 (stereo in doubt; 36b)	550
CC[C@H]1OC(O)=C2C1=NC1=C(C(=O)COC1(C)C)[C@H]2c1ccc(F)c(Br)c1 (stereo in doubt; 38a)	1580
CC[C@H]1OC(O)=C2C1=NC1=C(C(=O)COC1(C)C)[C@H]2c1ccc(F)c(Br)c1 (stereo in doubt; 38b)	> 10000
CCC[C@H]1OC(O)=C2C1=NC1=C(C(=O)COC1)[C@H]2c1ccc(F)c(Cl)c1 (stereo in doubt; 39a)	3390

Structure (SMILES)	EC50 [nM]
CCC[C@H]1OC(O)=C2C1=NC1=C(C(=O)COC1)[C@H]2c1ccc(F)c(I)c1 (stereo in doubt; 41a)	1950
CCC[C@H]1OC(O)=C2C1=NC1=C(C(=O)COC1)[C@H]2c1ccc(Cl)c(Cl)c1 (stereo in doubt; 42a)	1320
CCC[C@H]1OC(O)=C2C1=NC1=C(C(=O)COC1)[C@H]2c1ccc(Cl)c(Cl)c1 (stereo in doubt; 42b)	2000
CCC[C@H]1OC(O)=C2C1=NC1=C(C(=O)COC1)[C@H]2c1ccc(Cl)c(Br)c1 (stereo in doubt; 43a)	813
CCC[C@H]1OC(O)=C2C1=NC1=C(C(=O)COC1)[C@H]2c1ccc(Cl)c(Br)c1 (stereo in doubt; 43b)	151
CCC[C@H]1OC(O)=C2C1=NC1=C(C(=O)COC1)[C@H]2c1ccc(Br)c(Cl)c1 (stereo in doubt; 44a)	1050
CCC[C@H]1OC(O)=C2C1=NC1=C(C(=O)COC1)[C@H]2c1ccc(Br)c(Cl)c1 (stereo in doubt; 44b)	437
CCC[C@H]1OC(O)=C2C1=NC1=C(C(=O)COC1)[C@H]2c1ccc(Br)c(Br)c1 (stereo in doubt; 45a)	1150
CCC[C@H]1OC(O)=C2C1=NC1=C(C(=O)COC1)[C@H]2c1ccc(Br)c(Br)c1 (stereo in doubt; 45b)	126
CCC[C@H]1OC(O)=C2C1=NC1=C(C(=O)COC1)[C@H]2c1ccc(C)c(Br)c1 (stereo in doubt; 46a)	3470
CCC[C@H]1OC(O)=C2C1=NC1=C(C(=O)COC1)[C@H]2c1ccc(C)c(Br)c1 (stereo in doubt; 46b)	219
CC[C@@H]1OCC(O)=C2C1=NC1=C(C(=O)COC1)[C@H]2c1ccc(F)c(Br)c1 (stereo in doubt; 70a)	166
CC[C@@H]1OCC(O)=C2C1=NC1=C(C(=O)COC1)[C@H]2c1ccc(F)c(Br)c1 (stereo in doubt; 70b)	20
CC[C@H]1OCC(O)=C2C1=NC1=C(C(=O)COC1)[C@H]2c1ccc(F)c(Br)c1 (stereo in doubt; 71b)	> 10000
CC[C@H]1OCC(O)=C2C1=NC1=C(C(=O)COC1)[C@H]2c1ccc(F)c(Cl)c1 (stereo in doubt; 72a)	3630
CC[C@H]1OCC(O)=C2C1=NC1=C(C(=O)COC1)[C@H]2c1ccc(F)c(Cl)c1 (stereo in doubt; 72b)	> 10000
CC[C@H]1OCC(O)=C2C1=NC1=C(C(=O)COC1)[C@H]2c1ccc(F)c(I)c1 (stereo in doubt; 73a)	1290
CC[C@H]1OCC(O)=C2C1=NC1=C(C(=O)COC1)[C@H]2c1ccc(F)c(I)c1 (stereo in doubt; 73b)	2950
CC[C@H]1OCC(O)=C2C1=NC1=C(C(=O)COC1)[C@H]2c1ccc(Cl)c(Cl)c1 (stereo in doubt; 74a)	468
CC[C@H]1OCC(O)=C2C1=NC1=C(C(=O)COC1)[C@H]2c1ccc(Cl)c(Br)c1 (stereo in doubt; 75a)	759
CC[C@H]1OCC(O)=C2C1=NC1=C(C(=O)COC1)[C@H]2c1ccc(Cl)c(Br)c1 (stereo in doubt; 75b)	5500
CC[C@H]1OCC(O)=C2C1=NC1=C(C(=O)COC1)[C@H]2c1ccc(Br)c(Cl)c1 (stereo in doubt; 76a)	1620
CC[C@H]1OCC(O)=C2C1=NC1=C(C(=O)COC1)[C@H]2c1ccc(Br)c(Br)c1 (stereo in doubt; 77a)	309
CC[C@H]1OCC(O)=C2C1=NC1=C(C(=O)COC1)[C@H]2c1ccc(Br)c(Br)c1 (stereo in doubt; 77b)	427
CC[C@H]1OCC(O)=C2C1=NC1=C(C(=O)COC1)[C@H]2c1ccc(C)c(Br)c1 (stereo in doubt; 78a)	724
CC[C@H]1OCC(O)=C2C1=NC1=C(C(=O)COC1)[C@H]2c1ccc(C)c(Br)c1 (stereo in doubt; 78b)	5620

Target: Sulfonylurea receptor 2, Kir6.2 (Homo sapiens) (UniProt Q14654+O60706)
Experiment: Ability to open human urinary bladder Kir6.2 containing SUR2B in Ltk cells by FLIPR assay relative to P1075
Type: functional, cell-based
Summary of the method: as §1

Structure (SMILES)	Efficacy [%]
CCCC[C@H]1OC(O)=C2C1=NC1=C(C(=O)COC1)[C@H]2c1ccc(F)c(Br)c1 (racemic)	61
CCC[C@@H]1OC(O)=C2C1=NC1=C(C(=O)COC1)[C@H]2c1ccc(F)c(Br)c1 (racemic)	90
CCC[C@H]1OC(O)=C2C1=NC1=C(C(=O)COC1)[C@H]2c1ccc(Br)c(Br)c1 (racemic)	119
CCC[C@H]1OC(O)=C2C1=NC1=C(C(=O)COC1)[C@H]2c1ccc(Br)c(Cl)c1 (racemic)	97
CCC[C@H]1OC(O)=C2C1=NC1=C(C(=O)COC1)[C@H]2c1ccc(C)c(Br)c1 (racemic)	104
CCC[C@H]1OC(O)=C2C1=NC1=C(C(=O)COC1)[C@H]2c1ccc(Cl)c(Br)c1 (racemic)	120
CCC[C@H]1OC(O)=C2C1=NC1=C(C(=O)COC1)[C@H]2c1ccc(Cl)c(Cl)c1 (racemic)	95
CCC[C@H]1OC(O)=C2C1=NC1=C(C(=O)COC1)[C@H]2c1ccc(F)c(Cl)c1 (racemic)	42
CCC[C@H]1OC(O)=C2C1=NC1=C(C(=O)COC1)[C@H]2c1ccc(F)c(I)c1 (racemic)	105
CC[C@@H]1OC(O)=C2C1=NC1=C(C(=O)COC1)[C@H]2c1ccc(F)c(Br)c1 (racemic)	74
CC[C@H]1OC(O)=C2C1=NC1=C(C(=O)C(C)(C)OC1)[C@H]2c1ccc(F)c(Br)c1 (racemic)	70
CC[C@H]1OC(O)=C2C1=NC1=C(C(=O)COC1(C)C)[C@H]2c1ccc(F)c(Br)c1 (racemic)	48
COC[C@H]1OC(O)=C2C1=NC1=C(C(=O)COC1)[C@H]2c1ccc(F)c(Br)c1 (racemic)	103
C[C@@H]1OC(O)=C2C1=NC1=C(C(=O)COC1)[C@H]2c1ccc(F)c(Br)c1 (racemic)	100
C[C@@H]1OCC2=C(C1=O)[C@@H](c1ccc(F)c(Br)c1)C1=C(O)OCC1=N2 (racemic)	81
C[C@@H]1OCC2=C(C1=O)[C@H](c1ccc(F)c(Br)c1)C1=C(O)OCC1=N2 (racemic)	104
C[C@H]1OC(O)=C2C1=NC1=C(C(=O)COC1)[C@H]2c1ccc(F)c(Br)c1 (racemic)	75
